In ChEMBL document CHEMBL1156303, “Synthesis and SAR of N-(4-(4-alklylpiperazin-1-yl)phenyl)benzamides as muscarinic acetylcholine receptor subtype 1 (M1) anatgonists” (Bioorg Med Chem Lett, 2010) one finds IC50 and Selectivity ratio data, which are given here for twelve compounds.

For assay [1], the target named is T1, Muscarinic acetylcholine receptor M2 (Homo sapiens, UniProt P08172).
T1 sequence (P08172 whole entry): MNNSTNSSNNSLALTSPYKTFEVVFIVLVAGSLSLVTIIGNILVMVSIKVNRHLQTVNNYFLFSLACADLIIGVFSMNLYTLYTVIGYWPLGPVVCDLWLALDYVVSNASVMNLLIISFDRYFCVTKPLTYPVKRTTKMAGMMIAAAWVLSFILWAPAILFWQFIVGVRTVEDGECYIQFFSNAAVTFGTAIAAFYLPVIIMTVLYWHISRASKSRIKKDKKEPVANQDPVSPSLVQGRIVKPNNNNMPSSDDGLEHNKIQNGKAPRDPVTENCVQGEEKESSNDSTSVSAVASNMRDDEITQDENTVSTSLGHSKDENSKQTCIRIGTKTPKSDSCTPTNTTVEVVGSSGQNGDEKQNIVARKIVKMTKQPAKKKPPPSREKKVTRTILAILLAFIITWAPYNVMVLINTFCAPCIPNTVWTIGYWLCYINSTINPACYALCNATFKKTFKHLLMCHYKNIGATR
Kind of assay: Antagonist activity at human muscarinic M2 receptor expressed in CHO-K1 cells coexpressing Gqi5 chimeric G-protein assessed as inhibition of acetylcholine-induced calcium mobilization. It is filed as functional, cell-based. The method, boiled down: (§1)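 Stable muscarinic cell lines (hM2 and hM4 stably transfected with Gqi5 chimera) plated overnight, then loaded with 2 µM Fluo-4 AM in HBSS with 20 mM HEPES and 2.5 mM probenecid, pH 7.4, for 45 min at 37°C. Dye replaced with assay buffer. Cells pre-incubated with compound at 10 µM or across a concentration-response curve, then challenged with sub-maximal acetylcholine or carbachol. Read-out: calcium mobilization.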
For orientation: Calcium assays in cells follow changes in intracellular calcium, usually with a dye or a luminescent sensor.

Assay [2] concerns the target T2, Muscarinic acetylcholine receptor M5 (Homo sapiens) (UniProt P08912).
T2 sequence (whole entry): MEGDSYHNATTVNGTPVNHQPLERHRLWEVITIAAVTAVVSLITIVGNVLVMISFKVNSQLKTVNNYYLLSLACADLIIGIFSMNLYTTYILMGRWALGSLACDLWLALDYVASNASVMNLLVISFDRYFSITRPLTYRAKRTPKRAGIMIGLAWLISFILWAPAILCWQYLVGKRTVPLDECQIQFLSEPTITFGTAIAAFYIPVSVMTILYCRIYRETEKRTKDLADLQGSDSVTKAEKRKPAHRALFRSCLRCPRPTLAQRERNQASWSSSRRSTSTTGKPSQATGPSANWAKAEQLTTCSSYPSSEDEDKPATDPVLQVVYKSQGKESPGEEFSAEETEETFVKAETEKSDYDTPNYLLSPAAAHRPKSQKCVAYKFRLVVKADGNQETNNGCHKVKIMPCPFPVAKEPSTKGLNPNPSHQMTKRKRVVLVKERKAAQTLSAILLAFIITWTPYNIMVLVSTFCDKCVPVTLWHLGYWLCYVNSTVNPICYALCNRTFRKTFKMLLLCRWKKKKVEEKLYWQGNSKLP
The experiment in a line: Antagonist activity at human muscarinic M5 receptor expressed in CHO-K1 cells assessed as inhibition of acetylcholine-induced calcium mobilization at 10 uM. Format: functional, cell-based.

Assay [3] concerns the target Muscarinic acetylcholine receptor M3 (Homo sapiens, UniProt P20309). Kind of assay: Antagonist activity at human muscarinic M3 receptor expressed in CHO-K1 cells assessed as inhibition of acetylcholine-induced calcium mobilization. Format: functional, cell-based.
The target of assay [4] is T3, Muscarinic acetylcholine receptor M1 (Homo sapiens, UniProt P11229).
T3 sequence (P11229 whole entry): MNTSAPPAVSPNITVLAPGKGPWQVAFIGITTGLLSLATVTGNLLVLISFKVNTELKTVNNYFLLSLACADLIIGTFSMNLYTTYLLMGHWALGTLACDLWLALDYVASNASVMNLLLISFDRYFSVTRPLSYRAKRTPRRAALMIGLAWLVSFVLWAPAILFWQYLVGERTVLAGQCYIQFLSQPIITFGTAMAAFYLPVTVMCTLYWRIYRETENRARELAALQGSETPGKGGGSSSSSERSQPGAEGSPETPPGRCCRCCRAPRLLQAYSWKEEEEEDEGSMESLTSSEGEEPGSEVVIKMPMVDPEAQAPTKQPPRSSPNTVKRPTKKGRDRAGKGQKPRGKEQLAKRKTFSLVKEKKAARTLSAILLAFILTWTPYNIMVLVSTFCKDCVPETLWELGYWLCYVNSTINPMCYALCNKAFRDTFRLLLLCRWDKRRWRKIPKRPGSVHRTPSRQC
Kind of assay: Antagonist activity at human muscarinic M1 receptor expressed in CHO-K1 cells assessed as inhibition of acetylcholine-induced calcium mobilization. Format: functional, cell-based.

For assay [5], the target named is T4, Muscarinic acetylcholine receptor M4 (Homo sapiens, UniProt P08173).
T4 sequence (P08173 whole entry): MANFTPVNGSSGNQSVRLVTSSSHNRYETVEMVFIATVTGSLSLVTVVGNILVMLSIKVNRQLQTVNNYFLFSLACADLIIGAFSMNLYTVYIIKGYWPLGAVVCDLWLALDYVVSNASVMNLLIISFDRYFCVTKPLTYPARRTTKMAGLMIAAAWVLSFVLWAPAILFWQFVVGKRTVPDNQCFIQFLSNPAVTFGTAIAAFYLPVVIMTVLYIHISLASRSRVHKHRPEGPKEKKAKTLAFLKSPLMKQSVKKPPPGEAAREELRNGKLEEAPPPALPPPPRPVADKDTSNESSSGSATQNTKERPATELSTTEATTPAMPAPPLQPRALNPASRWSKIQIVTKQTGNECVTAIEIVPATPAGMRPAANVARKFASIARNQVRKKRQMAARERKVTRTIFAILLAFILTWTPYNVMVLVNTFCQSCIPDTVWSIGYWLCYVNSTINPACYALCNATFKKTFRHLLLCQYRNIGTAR
The experiment in a line: Antagonist activity at human muscarinic M4 receptor expressed in CHO-K1 cells coexpressing Gqi5 chimeric G-protein assessed as inhibition of acetylcholine-induced calcium mobilization. It is filed as functional, cell-based. Put shortly: as §1

Assay [6] has as its target T5, Muscarinic acetylcholine receptor M5 (Homo sapiens, UniProt P08912).
T5 sequence (P08912 whole entry): T2 sequence (whole entry)
The experiment in a line: Antagonist activity at human muscarinic M5 receptor expressed in CHO-K1 cells assessed as inhibition of acetylcholine-induced calcium mobilization. It is filed as functional, cell-based.

A short description of assay [7]: Selectivity ratio of muscarinic M3 receptor over muscarinic M2 receptor.

Sequence of Muscarinic acetylcholine receptor M3 (P20309 whole entry): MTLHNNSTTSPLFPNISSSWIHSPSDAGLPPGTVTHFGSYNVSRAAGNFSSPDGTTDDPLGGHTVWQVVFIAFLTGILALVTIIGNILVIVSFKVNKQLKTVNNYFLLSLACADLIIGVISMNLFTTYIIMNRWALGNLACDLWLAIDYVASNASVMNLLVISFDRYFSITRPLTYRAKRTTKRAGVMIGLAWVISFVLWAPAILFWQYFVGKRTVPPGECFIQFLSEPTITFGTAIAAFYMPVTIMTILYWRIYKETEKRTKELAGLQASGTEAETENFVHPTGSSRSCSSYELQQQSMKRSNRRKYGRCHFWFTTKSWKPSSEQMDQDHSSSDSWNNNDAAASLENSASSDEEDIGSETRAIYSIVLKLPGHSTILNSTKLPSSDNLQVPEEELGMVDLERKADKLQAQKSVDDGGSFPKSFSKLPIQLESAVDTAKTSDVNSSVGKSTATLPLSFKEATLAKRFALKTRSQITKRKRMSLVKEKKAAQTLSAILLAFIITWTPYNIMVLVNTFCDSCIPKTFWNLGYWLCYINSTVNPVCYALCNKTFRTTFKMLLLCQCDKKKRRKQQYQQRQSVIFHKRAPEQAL

As usually defined, the IC50 is the concentration that inhibits the measured activity by half. For `CCN1CCN(c2ccc(NC(=O)c3cc(C(F)(F)F)cc(C(F)(F)F)c3)cc2Cl)CC1`, the IC50 in assay [1] was over 10 µM; in assay [2] it was 10 µM; in assay [3] it was over 10 µM; in assay [4], 2.6 µM; in assay [5] it was 3.7 µM; in assay [6], over 10 µM.
On to `CCN1CCN(c2ccc(NC(=O)c3cc(C(F)(F)F)ccc3C(F)(F)F)cc2Cl)CC1`, for which the IC50 in assay [1] amounted to 2.7 µM; in assay [3], 4.2 µM; in assay [4], 0.49 µM; in assay [5], 1.5 µM; in assay [6], 4.1 µM.
For `CCN1CCN(c2ccc(NC(=O)c3c(F)c(F)c(F)c(F)c3F)cc2Cl)CC1`, the values for the concentration for half-maximal inhibition (IC50) in assay [3], in assay [4] and in assay [6] were 3.7 µM, 0.35 µM and 0.83 µM, respectively.
Regarding `CCN1CCN(c2ccc(NC(=O)c3cccc(C(F)(F)F)c3)cc2Cl)CC1`, the IC50 in assay [1] was over 10 µM; in assay [3] it was 4.3 µM; in assay [4] it was 2.9 µM; in assay [5] it was 3.7 µM; in assay [6], 4.1 µM.
Turning to `CCN1CCN(c2ccc(NC(=O)c3ccccc3Cl)cc2Cl)CC1`, the figures for the IC50 in assay [4] and in assay [6] were 0.96 µM and 2.3 µM, respectively.
On to `CCN1CCN(c2ccc(NC(=O)c3ccc(C)cc3)cc2Cl)CC1`, for which the IC50 is over 10 µM in assay [1]; 3.7 µM in assay [3]; 2.9 µM in assay [4]; over 10 µM in assay [5]; 6.9 µM in assay [6].
With `Cc1ccc(N2C[C@@H]3[C@H](C2)[C@H]3NC(=O)C(O)(c2ccccc2)C2CCCCC2)cc1` (stereo partly specified), the Selectivity ratio in assay [7] came out at 20.
On to `CCN1CCN(c2ccc(NC(=O)c3ccc(OC)cc3)cc2Cl)CC1`, for which the IC50 is over 10 µM in assay [3], 3.2 µM in assay [4] and over 10 µM in assay [6].
Consider `CCN1CCN(c2ccc(NC(=O)c3ccccc3OC)cc2Cl)CC1`, for which the IC50 in assay [3] was determined as 5.6 µM; in assay [4], 0.82 µM; in assay [6] it was 1.3 µM.
Turning to `CCN1CCN(c2ccc(NC(=O)c3ccccc3)cc2Cl)CC1`, the IC50 in assay [1] is over 10 µM; in assay [3], over 10 µM; in assay [4], 3.2 µM; in assay [5] it was over 10 µM; in assay [6] it was over 10 µM.
For `CCN1CCN(c2ccc(NC(=O)c3cccc(C)c3)cc2Cl)CC1`, the IC50 in assay [3] is over 10 µM; in assay [4], 2.1 µM; in assay [6] it was 3.5 µM.
Turning to `CCN1CCN(c2ccc(NC(=O)c3ccc(F)c(F)c3)cc2Cl)CC1`, the IC50 in assay [1] was over 10 µM; in assay [3], over 10 µM; in assay [4] it was 4.7 µM; in assay [5] it was over 10 µM; in assay [6], over 10 µM.
